Bioassay records deposited in PubChem BioAssay by Broad Institute.
Hits are enriched below; roughly 2% of the tested compounds scored in any of these assays.
XiGFP reactiv: activators of X-chromosome reactivation in mouse fibroblasts; 0.055% of 360,000 active; AID 743238; XiGFP mouse fibroblasts, % GFP-positive cells imaging, 3 d; cells co-treated with 5-aza-dC sensitizer; scaled so ellipticine positive control = 100%; activation, % at 7.58 µM;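 active = mean normalized replicate activation at least 10% and every replicate at or above 10%; inconclusive = only one of the two criteria met; inactive = mean below 10% and not all replicates reach 10%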
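System: 68-5-11 XiGFP fibroblast line | Buffer or medium: DMEM containing 5-aza-dC | Compound: Single point | Times: Compounds 3 days, fix/stain 15 min at room temperature | Benchmarks: Positive control ellipticine, 6 µM final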
E-selectin induc: E-selectin induction on HUVECs. HUVEC E-selectin immunofluorescence imaging; normalized: neutral wells 0, TNF-alpha wells 100. activation, % at 7.58 µM. 0.37% of 260,000 active;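 active = mean E-selectin-positive cell signal at least 10% of the positive control, reached in at least 60% of replicates, without over 20% cell loss; inconclusive = no rule given, readout overlaps actives, possibly toxicity-flagged; inactive = the rest, including those meeting only one limit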
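assay system = HUVEC, human umbilical vein endothelial cells | input = 3,000 HUVEC seeded per well | medium = EGM-2 growth medium on 0.1% gelatin-coated wells | dosing = one compound dose added by pin transfer | signal = immunofluorescence imaging | read-out basis = % PE-positive cells | control set = TNF-alpha, DMSO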
S100A4 MyoIIA: S100A4-myosin IIA interaction inhibition; P26447; S100A4/TAMRA-MyoIIA peptide fluorescence polarization; inhibition, % at 10.7 µM; 0.14% of 360,000 active; AID 652163;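 active = mean inhibition of at least 70% across replicates, with every replicate also reaching that level; inconclusive = mean inhibition reaches 70% but some replicates fall short; inactive = mean inhibition below 70%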
Target sequence (P26447 whole entry, looked up): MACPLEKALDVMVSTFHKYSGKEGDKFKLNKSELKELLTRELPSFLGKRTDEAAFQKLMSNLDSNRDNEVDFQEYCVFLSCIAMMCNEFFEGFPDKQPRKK
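incubation = readout 5 min after mixing, signal stable up to 60 min | system = S100A4 monomer protein | buffer or medium = HEPES pH 7.2 with CaCl2, KCl, NaCl, DTT, Triton | benchmarks = neutral control DMSO, positive control TFP | also added = fluorescent myosin IIA peptide, 5 nM | compound dosing = one concentration per compound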
DENV2 CPE: DENV2-induced cell death inhibition. DENV2-infected cells, cytopathic effect rescue, plate reader. CPE inhibition, % at 9.99 µM. 1.7% of 350,000 active. AID 651640; in the data active = CPE inhibition above about 20%, passing the limit was not always enough; inconclusive = no clear call, values can overlap the other calls; tested in BHK-21 cells
Each line names hits and unclear results; the compound was inactive in the other large screens; ! = a repeat was not active.

C[C@H]1CN([C@@H](C)CO)C(=O)c2cccc(NC(=O)c3ccncc3)c2O[C@H]1CN(C)C(=O)Nc1ccccc1	none
O=C(CSC1=NS(=O)(=O)c2ccccc2N1)Nc1ccc(F)cc1	none
COc1cccc(CNC(=O)C[C@H]2CC[C@H](NC(=O)C3CCC3)[C@H](CO)O2)c1	none
CC1CN(S(=O)(=O)c2cn(C)c(=O)n(C)c2=O)CC(C)O1 (stereo not drawn)	none
O=C(COC(=O)c1ccco1)Nc1ccc2[nH]c(=O)[nH]c2c1	none (no result: E-selectin induc)
COCCNC(=O)c1ccc(CS(=O)(=O)c2c(Cl)cccc2Cl)o1	DENV2 CPE 58 (no result: E-selectin induc)
CN1c2ccc(Br)cc2[C@H]2[C@H](CCN2S(=O)(=O)c2ccccc2)[C@H]1CO	none
C/C=C/c1ccc([C@H]2[C@@H](CO)N(C(=O)C3CC3)C23CN(C(=O)NC(C)C)C3)cc1	DENV2 CPE 105.0
O=C(COc1ccc(Cl)cc1)NCCCNC(=O)c1cnccn1	E-selectin induc 34
COc1ccc(NC(=O)N[C@H]2CC[C@@H](CCn3cc(C4(O)CCCC4)nn3)O[C@@H]2CO)cc1	DENV2 CPE 93.2
Cc1cccc(C)c1NC(=O)CN1CCN(C(=O)C2CCC2)CC1	none
COC(=O)c1nnn(CC(=O)NC(=O)Nc2ccc(F)cc2)c1C(=O)OC	none
O=C(c1ccc(NC2=NC3CS(=O)(=O)CC3S2)cc1)N1CCN(c2ccc([N+](=O)[O-])cc2)CC1 (stereo not drawn)	DENV2 CPE 38.6 (no result: E-selectin induc)
Cn1c(=O)c2cc(NC(=S)NCc3ccccc3F)ccc2n1C	none
COCC#Cc1ccc2c(c1)O[C@H](CN(C)Cc1ccccc1)[C@H](C)CN([C@H](C)CO)S2(=O)=O	none
COCC(=O)Nc1ccc2c(c1)C(=O)N(C)C[C@H](OC)[C@@H](C)CN(C(=O)COC)[C@@H](C)CO2	none
O=C(NCc1ccccc1C(F)(F)F)C1CC(c2ccccc2C(F)(F)F)=NO1 (stereo not drawn)	none (no result: S100A4 MyoIIA, DENV2 CPE)
CC(OC(=O)c1ccc(O)cc1)C(=O)Nc1nc(-c2ccccc2)cs1 (stereo not drawn)	DENV2 CPE 38
O=C(NC1=NCCS1)c1cc(-c2cccs2)nc2ccccc12	none
CC(C)CC#Cc1ccc2c(c1)O[C@H](CN(C)Cc1cncnc1)[C@H](C)CN([C@H](C)CO)S2(=O)=O	none
CC1CCCN(C(=O)c2ccc(S(=O)(=O)Nc3ccccc3Cl)cc2)C1 (stereo not drawn)	DENV2 CPE 83
CC(C)NC(=O)N(C)C[C@@H]1Oc2ccc(NC(=O)CCN3CCOCC3)cc2C(=O)N([C@@H](C)CO)C[C@H]1C	E-selectin induc 33.0
C[C@@H]1CN([C@@H](C)CO)C(=O)c2cc(NC(=O)NC3CCCCC3)ccc2O[C@@H](C)CCCCO[C@@H]1CN(C)S(=O)(=O)c1cn(C)cn1	S100A4 MyoIIA 136.3
C[C@@H]1CN([C@@H](C)CO)C(=O)Cc2cc(N(C)C)ccc2O[C@H]1CN(C)C(=O)Nc1ccc2c(c1)OCO2	DENV2 CPE 30 (no result: E-selectin induc)
C[C@H]1CCCCO[C@H](CN(C)S(=O)(=O)c2cn(C)cn2)[C@@H](C)CN([C@@H](C)CO)C(=O)c2cc(NC(=O)NC3CCCCC3)ccc2O1	none
COc1ccc(NC(=O)Nc2ccc3c(c2)CC(=O)N([C@H](C)CO)C[C@@H](C)[C@H](CN(C)Cc2ccc(C(=O)Nc4ccccc4N)cc2)O3)cc1	DENV2 CPE 55.4 (no result: E-selectin induc)
O=C(COC(=O)COc1ccc(Cl)cc1Br)NCCC1=CCCCC1	E-selectin induc 29
O=C(c1ccccn1)N1CC2(C1)[C@H](c1ccccc1)[C@H](CO)N2Cc1ccc(F)cc1	none
S=c1nc(-c2cc(Cl)ccc2Cl)[nH][nH]1	none (no result: DENV2 CPE)
CCn1c(SCC(=O)N(C)Cc2ccc(OC)c(F)c2)nc2cc(S(N)(=O)=O)ccc21	E-selectin induc 42.3
COC(=O)C1=C(C)N(Cc2ccc(C(F)(F)F)cc2)C(=NCc2ccccc2)NC1c1cccc(C(F)(F)F)c1 (stereo not drawn)	none
CC(C)Cc1ccc(C(C)C(N)=NCCc2ccccc2)cc1 (stereo not drawn)	DENV2 CPE 33.4
CCNc1nc(NCC)n2c(SCC(=O)NCC3CCCCC3)nnc2n1	none (no result: DENV2 CPE)
Cc1cc(C)cc(C(O)c2ncc(-c3ccc4ccccc4c3)[nH]2)c1 (stereo not drawn)	none
O=S(=O)(c1cccs1)N1CCCCN2[C@H](CO)[C@H](c3ccc(C4=CCCC4)cc3)[C@@H]2C1	DENV2 CPE 46
C[C@@H]1CN([C@H](C)CO)C(=O)c2cc(NC(=O)c3ccncc3)ccc2O[C@H]1CN(C)Cc1ccncc1	none
